Calls of active or inactive are those of the source. The rule behind the calls is not given here.
Tests used:
Assay type in all cases: functional
Pseudomonas aeruginosa [1] = test: Antibacterial activity against multidrug/extremely drug-resistant/colistin-susceptible Pseudomonas aeruginosa isolate P264-104354 after 18 hrs by microtiter dilution assay
In short: (§1)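 Broth microdilution following CLSI guidelines. An overnight culture was adjusted to 0.5 McFarland in saline, then diluted 1:50 in Mueller-Hinton broth. This inoculum was added in equal volume to 2-fold serial dilutions of agent in MHB and incubated 18 h at 37 °C. MIC was the lowest concentration with no visible growth.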

Pseudomonas aeruginosa [2] = test: Induction of cytoplasmic membrane depolarization in Pseudomonas aeruginosa PAO1 up to 300 secs by diSC3-5 staining based fluorescence assay
In short: (§2)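 Mid-log PAO1 washed in 5 mM HEPES pH 7.4 with 20 mM glucose and resuspended to OD600 0.05. Cells were loaded with 0.2 mM EDTA and 0.4 µM diSC3-5 for 2 h at 37 °C in the dark, then equilibrated with 100 mM KCl for 30 min. Agent was added and fluorescence followed at 622/670 nm; agents tested at 32 µg/mL.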

Pseudomonas aeruginosa [3] = test: Antibacterial activity against multidrug/extremely drug-resistant/colistin-susceptible Pseudomonas aeruginosa isolate 100036 after 18 hrs by microtiter dilution assay; in short: as §1
Pseudomonas aeruginosa [4] = test: Antibacterial activity against multidrug/extremely drug-resistant/colistin-susceptible Pseudomonas aeruginosa isolate 101885 after 18 hrs by microtiter dilution assay; in short: as §1
Pseudomonas aeruginosa [5] = test: Antibacterial activity against multidrug/extremely drug-resistant/colistin-resistant Pseudomonas aeruginosa isolate 91433 after 18 hrs by microtiter dilution assay; in short: as §1
Pseudomonas aeruginosa [6] = test: Potentiation of novobiocin-induced antibacterial activity against Pseudomonas aeruginosa PAO1 at 4 ug/ml after 18 hrs by checkerboard assay
Pseudomonas aeruginosa [7] = test: Antibacterial activity against Pseudomonas aeruginosa PAO1 assessed as ratio of MIC after 25 serial passages to MIC before 25 serial passages by microtiter dilution assay
In short: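 Sequential passaging of wild-type PAO1 with single drugs or drug combinations. MIC was tested in MHB for 18 h. Cells from the well at half the MIC were adjusted to 0.5 McFarland in saline, diluted 1:50 in fresh MHB and used for the next MIC test. This was repeated for 25 passages, and the fold change in MIC was plotted against passage number.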

Pseudomonas aeruginosa [8] = test: Disruption of proton motive force in Pseudomonas aeruginosa PAO1 cytoplasmic membrane assessed as repression of bacterial swimming motility at sub-MIC after 20 hrs
In short: (§3)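 Swim plates of 0.3% agar with tryptone 5 g/L and NaCl 2.5 g/L, agent mixed into the medium and plates dried 2 h. PAO1 at 1.0 McFarland in 0.85% saline was point-inoculated at the center, and plates incubated 20 h at 37 °C before swim diameter was imaged.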

Pseudomonas aeruginosa [9] = test: Induction of outer membrane permeabilization in Pseudomonas aeruginosa PAO1 at 32 ug/ml after 30 mins by CFDASE staining based fluorescence assay
In short: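 Log-phase PAO1 washed in PBS, brought to OD600 0.5 and loaded with 100 µM CFDASE for 30 min at 37 °C, then washed. Cells were exposed to agent for 30 min at 37 °C and supernatant fluorescence read at 488/520 nm. Untreated cells were subtracted; 1% Triton X-100 served as positive control.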

Pseudomonas aeruginosa [10] = test: Antibacterial activity against multidrug/extremely drug-resistant/colistin-resistant Pseudomonas aeruginosa isolate 101243 after 18 hrs by microtiter dilution assay; in short: as §1
Pseudomonas aeruginosa [11] = test: Antibacterial activity against Pseudomonas aeruginosa PAO1 after 18 hrs by microtiter dilution assay; in short: as §1
Pseudomonas aeruginosa [12] = test: Antibacterial activity against multidrug/extremely drug-resistant/colistin-susceptible Pseudomonas aeruginosa isolate P262-101856 after 18 hrs by microtiter dilution assay; in short: as §1
Pseudomonas aeruginosa [13] = test: Potentiation of rifampicin-induced antibacterial activity against Pseudomonas aeruginosa PAO1 at 4 ug/ml after 18 hrs by checkerboard assay
In short: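 Checkerboard in MHB with a 10 × 7 matrix: antibiotic serially diluted along one axis, adjuvant along the other. Inoculum was a 1:50 dilution of a 0.5 McFarland suspension, incubated 18 h at 37 °C and read on a plate reader. Each FIC is the concentration in a no-growth well divided by the MIC alone; FIC index is their sum, with ≤0.5 taken as synergy.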

Pseudomonas aeruginosa [14] = test: Antibacterial activity against multidrug/extremely drug-resistant/colistin-susceptible Pseudomonas aeruginosa isolate P259-96918 after 18 hrs by microtiter dilution assay; in short: as §1
Escherichia coli [15] = test: Antibacterial activity against Escherichia coli ATCC 25922 after 18 hrs by microtiter dilution assay; conditions: ATCC 25922, 18 h; in short: as §1
Pseudomonas aeruginosa [16] = test: Synergistic antibacterial activity against Pseudomonas aeruginosa PAO1 after 18 hrs in presence of minocycline by checkerboard assay
In short: (§4)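 Checkerboard in MHB: antibiotic diluted along one axis and adjuvant along the other (10 × 7 matrix). Inoculum was a 1:50 dilution in MHB of a 0.5 McFarland saline suspension; incubated 18 h at 37 °C. Each FIC = concentration in the no-growth well divided by the MIC alone; FIC index = sum of both FICs. ≤0.5 synergy, 0.5–4 no interaction, ≥4 antagonism.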

Pseudomonas aeruginosa [17] = test: Synergistic antibacterial activity against Pseudomonas aeruginosa PAO1 after 18 hrs in presence of rifampicin by checkerboard assay; in short: as §4
Enterococcus faecalis = test: Antibacterial activity against Enterococcus faecalis ATCC 29212 after 18 hrs by microtiter dilution assay; conditions: ATCC 29212, 18 h
In short: (§5)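 Broth microdilution per CLSI. Overnight culture adjusted to 0.5 McFarland in saline, diluted 1:50 in Mueller-Hinton broth, and added to an equal volume of 2-fold serial compound dilutions in MHB. Incubated 18 h at 37 °C. MIC taken as the lowest concentration with no visible growth.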

[18] = tested on: Staphylococcus epidermidis; test: Antibacterial activity against methicillin-susceptible Staphylococcus epidermidis isolate CANWARD-2008 81388 after 18 hrs by microtiter dilution assay; conditions: isolate CANWARD-2008 81388, 18 h; in short: as §1
Acinetobacter baumannii = test: Antibacterial activity against Acinetobacter baumannii isolate CAN-ICU 63169 after 18 hrs by microtiter dilution assay; conditions: isolate CAN-ICU 63169, 18 h; in short: as §5
Pseudomonas aeruginosa [19] = test: Antibacterial activity against gentamicin/tobramycin-resistant Pseudomonas aeruginosa isolate CANWARD-2011 96846 after 18 hrs by microtiter dilution assay; conditions: isolate CANWARD-2011 96846, 18 h; in short: as §1
Staphylococcus aureus [20] = test: Antibacterial activity against Staphylococcus aureus ATCC 29213 after 18 hrs by microtiter dilution assay; conditions: ATCC 29213, 18 h; in short: as §1
Escherichia coli [21] = test: Antibacterial activity against amikacin-resistant Escherichia coli isolate CAN-ICU 63074 after 18 hrs by microtiter dilution assay; conditions: isolate CAN-ICU 63074, 18 h; in short: as §1
Staphylococcus aureus [22] = test: Antibacterial activity against methicillin resistant Staphylococcus aureus ATCC 33592 after 18 hrs by microtiter dilution assay; conditions: ATCC 33592, 18 h; in short: as §1
Streptococcus pneumoniae = test: Antibacterial activity against Streptococcus pneumoniae ATCC 49619 after 18 hrs by microtiter dilution assay; conditions: ATCC 49619, 18 h; in short: as §5
Pseudomonas aeruginosa [23] = test: Induction of cytoplasmic membrane depolarization in Pseudomonas aeruginosa PAO1 up to 1200 secs by diSC3-5 staining based fluorescence assay; in short: as §2
Pseudomonas aeruginosa [24] = test: Antibacterial activity against Pseudomonas aeruginosa ATCC 27853 after 18 hrs by microtiter dilution assay; conditions: ATCC 27853, 18 h; in short: as §5
[25] = tested on: Staphylococcus epidermidis; test: Antibacterial activity against methicillin-resistant Staphylococcus epidermidis isolate CAN-ICU 61589 after 18 hrs by microtiter dilution assay; conditions: isolate CAN-ICU 61589, 18 h; in short: as §1
Enterococcus faecium = test: Antibacterial activity against Enterococcus faecium ATCC 27270 after 18 hrs by microtiter dilution assay; conditions: ATCC 27270, 18 h; in short: as §5
Escherichia coli [26] = test: Antibacterial activity against gentamicin/tobramycin/ciprofloxacin-resistant Escherichia coli isolate CANWARD-2011 97615 harboring AAC3-2A after 18 hrs by microtiter dilution assay; conditions: isolate CANWARD-2011 97615, 18 h; in short: as §1
Pseudomonas aeruginosa [27] = test: Antibacterial activity against gentamicin-resistant Pseudomonas aeruginosa isolate CAN-ICU 62308 after 18 hrs by microtiter dilution assay; conditions: isolate CAN-ICU 62308, 18 h; in short: as §1
Pseudomonas aeruginosa [28] = test: Disruption of proton motive force in Pseudomonas aeruginosa PAO1 cytoplasmic membrane assessed as repression of bacterial swimming motility after 20 hrs; in short: as §3
Klebsiella pneumoniae = test: Antibacterial activity against Klebsiella pneumoniae ATCC 13883 after 18 hrs by microtiter dilution assay; conditions: ATCC 13883, 18 h; in short: as §5
Escherichia coli [29] = test: Antibacterial activity against gentamicin-resistant Escherichia coli isolate CAN-ICU 61714 after 18 hrs by microtiter dilution assay; conditions: isolate CAN-ICU 61714, 18 h; in short: as §1
[30] = tested on: Stenotrophomonas maltophilia; test: Antibacterial activity against Stenotrophomonas maltophilia isolate CAN-ICU 62584 after 18 hrs by microtiter dilution assay; conditions: isolate CAN-ICU 62584, 18 h; in short: as §5

COLISTIN
MIC (Pseudomonas aeruginosa [1]): 4 µg/mL
Activity (Pseudomonas aeruginosa [2]): Dose-dependent effect
MIC (Pseudomonas aeruginosa [3]): 2 µg/mL
MIC (Pseudomonas aeruginosa [4]): 0.5 µg/mL
MIC (Pseudomonas aeruginosa [5]): 4 µg/mL
Activity (Pseudomonas aeruginosa [6]): Active
Ratio (Pseudomonas aeruginosa [7]): 1024
Activity (Pseudomonas aeruginosa [8]): Active
Activity (Pseudomonas aeruginosa [9]): Active
MIC (Pseudomonas aeruginosa [10]): > 1020 µg/mL
MIC (Pseudomonas aeruginosa [11]): 1 µg/mL
MIC (Pseudomonas aeruginosa [12]): 2 µg/mL
Activity (Pseudomonas aeruginosa [13]): Active
MIC (Pseudomonas aeruginosa [14]): 0.5 µg/mL

CCCCCCCCCCCCN(Cc1c2ccccc2c(Cl)c2ccccc12)C(=O)[C@@H](N)CCCCN.O=C(O)C(F)(F)F.O=C(O)C(F)(F)F
MIC (Pseudomonas aeruginosa [1]; isolate P264-104354, 18 h): 128 µg/mL
MIC (Escherichia coli [15]): 64 µg/mL
Activity (Pseudomonas aeruginosa [16]): inactive
MIC (Pseudomonas aeruginosa [3]; isolate 100036, 18 h): 256 µg/mL
MIC (Pseudomonas aeruginosa [4]; isolate 101885, 18 h): 128 µg/mL
Activity (Pseudomonas aeruginosa [17]): inactive
MIC (Pseudomonas aeruginosa [5]; isolate 91433, 18 h): 256 µg/mL
MIC (Enterococcus faecalis): 32 µg/mL
MIC [18]: 8 µg/mL
MIC (Acinetobacter baumannii): 128 µg/mL
Activity (Pseudomonas aeruginosa [9]): inactive
MIC (Pseudomonas aeruginosa [10]; isolate 101243, 18 h): 64 µg/mL
MIC (Pseudomonas aeruginosa [19]): > 128 µg/mL
MIC (Pseudomonas aeruginosa [11]; PAO1, 18 h): 256 µg/mL
MIC (Staphylococcus aureus [20]): 32 µg/mL
MIC (Escherichia coli [21]): 64 µg/mL
MIC (Staphylococcus aureus [22]): 64 µg/mL
MIC (Streptococcus pneumoniae): 32 µg/mL
Activity (Pseudomonas aeruginosa [23]): Dose-dependent effect
MIC (Pseudomonas aeruginosa [24]): > 128 µg/mL
MIC [25]: 8 µg/mL
MIC (Enterococcus faecium): 8 µg/mL
MIC (Escherichia coli [26]): 64 µg/mL
MIC (Pseudomonas aeruginosa [27]): 128 µg/mL
MIC (Pseudomonas aeruginosa [12]; isolate P262-101856, 18 h): 128 µg/mL
Activity (Pseudomonas aeruginosa [28]): Dose-dependent effect
MIC (Klebsiella pneumoniae): > 128 µg/mL
MIC (Escherichia coli [29]): 128 µg/mL
MIC [30]: > 128 µg/mL
MIC (Pseudomonas aeruginosa [14]; isolate P259-96918, 18 h): 64 µg/mL

Reference: ChEMBL document CHEMBL4014308, “Amphiphilic Tobramycin-Lysine Conjugates Sensitize Multidrug Resistant Gram-Negative Bacteria to Rifampicin and Minocycline” (J Med Chem, 2017)
